Assay results published in ChEMBL document CHEMBL1148329, “Synthesis and structure-activity studies on N-[5-(1H-imidazol-4-yl)-5,6,7,8-tetrahydro-1-naphthalenyl]methanesulfonamide, an imidazole-containing alpha(1A)-adrenoceptor agonist” (J Med Chem, 2004).

How the values were obtained:
[1] = biological target: T1, Alpha-2A adrenergic receptor (Rattus norvegicus) (UniProt P22909); test: Efficacy relative to clonidine to constrict tissue containing the alpha-2A adrenergic receptor in rat prostatic vas deferens
T1 sequence (whole entry): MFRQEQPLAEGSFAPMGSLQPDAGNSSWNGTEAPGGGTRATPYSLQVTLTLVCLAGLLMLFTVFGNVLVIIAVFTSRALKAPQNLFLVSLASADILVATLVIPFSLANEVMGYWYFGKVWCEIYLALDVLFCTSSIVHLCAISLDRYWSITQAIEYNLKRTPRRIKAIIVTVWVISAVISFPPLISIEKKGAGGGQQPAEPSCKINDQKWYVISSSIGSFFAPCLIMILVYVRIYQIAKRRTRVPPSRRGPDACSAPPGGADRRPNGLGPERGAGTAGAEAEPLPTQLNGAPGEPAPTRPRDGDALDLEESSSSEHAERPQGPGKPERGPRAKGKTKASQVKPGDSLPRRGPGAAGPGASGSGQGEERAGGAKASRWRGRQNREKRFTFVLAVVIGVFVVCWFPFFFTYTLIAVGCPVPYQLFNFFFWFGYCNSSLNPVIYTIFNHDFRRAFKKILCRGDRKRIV

Canis familiaris [2] = test: Uroselectivity was determined by measuring effective dose required for 20 mmHg increase of mean arterial pressure (MAP) in vivo in dog; type: functional, Canis lupus familiaris, Artery
Summary of the method: (§1)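 Dog model recording intraurethral pressure (IUP) and mean arterial pressure (MAP) simultaneously. Increasing iv doses given, maximal effect of each dose taken. Doses giving a 5 mmHg rise in IUP (ED Δ5) or 20 mmHg rise in MAP (ED Δ20) were calculated, in nmol/kg ± SEM, n ≥ 4 (2 or 3 where footnoted).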

[3] = biological target: T2, Alpha-2A adrenergic receptor (Homo sapiens, UniProt P08913); test: In vitro binding affinity towards alpha-2A adrenergic receptor of human clone in radioligand binding assay
T2 sequence (P08913 whole entry): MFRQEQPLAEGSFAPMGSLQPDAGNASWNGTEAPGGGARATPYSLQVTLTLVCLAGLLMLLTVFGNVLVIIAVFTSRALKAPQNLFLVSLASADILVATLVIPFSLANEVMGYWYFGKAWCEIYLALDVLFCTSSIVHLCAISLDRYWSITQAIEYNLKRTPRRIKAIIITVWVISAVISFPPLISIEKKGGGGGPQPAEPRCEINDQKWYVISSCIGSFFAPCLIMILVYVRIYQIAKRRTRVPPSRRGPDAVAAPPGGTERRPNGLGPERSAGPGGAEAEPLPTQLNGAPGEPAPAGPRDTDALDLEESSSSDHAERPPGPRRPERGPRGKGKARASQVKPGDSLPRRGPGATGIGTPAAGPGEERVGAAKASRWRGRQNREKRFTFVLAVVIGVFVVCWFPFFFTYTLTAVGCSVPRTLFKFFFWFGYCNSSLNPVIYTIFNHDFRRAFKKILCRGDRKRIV

[4] = biological target: T3, Alpha-2B adrenergic receptor (Rattus norvegicus, UniProt P19328); test: In vitro binding affinity towards alpha-2B adrenergic receptor of rat neonatal lung in radioligand binding assay
T3 sequence (P19328 whole entry): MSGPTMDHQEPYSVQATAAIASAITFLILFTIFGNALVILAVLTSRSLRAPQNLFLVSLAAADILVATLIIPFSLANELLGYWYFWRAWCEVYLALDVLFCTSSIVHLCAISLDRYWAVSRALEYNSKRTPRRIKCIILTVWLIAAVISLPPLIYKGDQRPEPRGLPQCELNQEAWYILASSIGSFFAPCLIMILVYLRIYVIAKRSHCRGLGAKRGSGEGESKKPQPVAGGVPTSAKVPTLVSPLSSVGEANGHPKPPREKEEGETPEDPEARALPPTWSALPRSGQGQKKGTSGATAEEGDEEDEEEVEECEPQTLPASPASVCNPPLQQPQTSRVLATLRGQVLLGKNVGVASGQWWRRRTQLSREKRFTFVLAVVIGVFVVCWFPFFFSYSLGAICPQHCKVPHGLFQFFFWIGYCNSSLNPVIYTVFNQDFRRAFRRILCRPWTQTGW

[5] = biological target: T4, Alpha-1A adrenergic receptor (Oryctolagus cuniculus) (UniProt O02824); test: Efficacy relative to phenylephrine (PE) to constrict tissue containing the alpha-1A adrenergic receptor in rabbit urethra; type: functional, tissue-based
T4 sequence (whole entry): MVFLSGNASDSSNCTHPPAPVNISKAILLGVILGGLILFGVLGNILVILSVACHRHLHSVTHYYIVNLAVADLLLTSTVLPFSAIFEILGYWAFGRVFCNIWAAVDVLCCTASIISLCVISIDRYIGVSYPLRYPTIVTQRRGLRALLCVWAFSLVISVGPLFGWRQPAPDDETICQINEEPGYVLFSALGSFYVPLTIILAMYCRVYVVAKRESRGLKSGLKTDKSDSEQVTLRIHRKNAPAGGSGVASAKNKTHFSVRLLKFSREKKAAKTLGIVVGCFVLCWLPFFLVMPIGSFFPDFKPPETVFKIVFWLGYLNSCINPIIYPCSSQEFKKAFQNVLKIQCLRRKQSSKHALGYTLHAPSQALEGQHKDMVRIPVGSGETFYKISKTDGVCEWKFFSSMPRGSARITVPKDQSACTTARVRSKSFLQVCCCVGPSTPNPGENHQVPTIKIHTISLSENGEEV
Summary of the method: (§2)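 α1-agonist dose–response curves in isolated tissue: rabbit urethra (α1A), rat spleen (α1B), rat aorta (α1D). Agonist potency and efficacy read from the concentration–response curves.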

[6] = biological target: T5, Alpha-1B adrenergic receptor (Rattus norvegicus) (UniProt P15823); test: Efficacy relative to phenylephrine (PE) constriction of rat spleen containing alpha-1B adrenergic receptor; type: functional, tissue-based
T5 sequence (whole entry): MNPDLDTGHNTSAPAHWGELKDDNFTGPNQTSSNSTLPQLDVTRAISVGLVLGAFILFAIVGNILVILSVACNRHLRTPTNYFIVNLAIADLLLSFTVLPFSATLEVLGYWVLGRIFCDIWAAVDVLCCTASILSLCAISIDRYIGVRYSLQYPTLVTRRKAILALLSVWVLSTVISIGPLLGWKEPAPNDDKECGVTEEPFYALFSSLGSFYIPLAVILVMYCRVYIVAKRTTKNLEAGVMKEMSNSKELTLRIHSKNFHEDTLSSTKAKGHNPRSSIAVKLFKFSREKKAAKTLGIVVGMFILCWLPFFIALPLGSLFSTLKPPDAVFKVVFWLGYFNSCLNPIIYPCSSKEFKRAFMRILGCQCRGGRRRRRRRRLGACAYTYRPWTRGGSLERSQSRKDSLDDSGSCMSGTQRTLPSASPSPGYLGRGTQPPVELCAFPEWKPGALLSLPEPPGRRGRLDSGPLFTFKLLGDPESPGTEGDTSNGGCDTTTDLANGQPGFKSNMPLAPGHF
Summary of the method: as §2

[7] = biological target: Alpha adrenergic receptor 1A and 1B (Rattus norvegicus) (UniProt P15823+P43140); test: Selectivity is ratio of pKi (binding affinity) of alpha-1B receptor to that of alpha-1A receptor.; type: protein assay
[8] = biological target: T6, Alpha-1D adrenergic receptor (Rattus norvegicus, UniProt P23944); test: In vitro binding affinity towards alpha-1D adrenergic receptor of rat clone in radioligand binding assay
T6 sequence (P23944 whole entry): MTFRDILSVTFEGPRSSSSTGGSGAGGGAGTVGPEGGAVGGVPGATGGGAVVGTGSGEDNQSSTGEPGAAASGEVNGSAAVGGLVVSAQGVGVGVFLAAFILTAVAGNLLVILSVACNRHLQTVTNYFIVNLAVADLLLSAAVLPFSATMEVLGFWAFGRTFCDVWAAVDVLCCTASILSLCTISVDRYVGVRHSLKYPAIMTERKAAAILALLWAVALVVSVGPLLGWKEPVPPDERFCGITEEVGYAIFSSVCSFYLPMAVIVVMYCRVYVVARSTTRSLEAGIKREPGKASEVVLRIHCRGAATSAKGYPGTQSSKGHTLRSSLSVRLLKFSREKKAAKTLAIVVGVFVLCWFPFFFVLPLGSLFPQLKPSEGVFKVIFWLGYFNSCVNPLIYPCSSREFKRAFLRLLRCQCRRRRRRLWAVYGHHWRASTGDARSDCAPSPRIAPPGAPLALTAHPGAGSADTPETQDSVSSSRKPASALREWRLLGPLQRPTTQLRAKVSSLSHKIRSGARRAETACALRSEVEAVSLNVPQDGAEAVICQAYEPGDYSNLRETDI
Summary of the method: (§3)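 Radioligand binding at α1 subtypes: α1A from rat submaxillary gland, α1B hamster clone, α1D rat clone. Run essentially per an earlier method.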

[9] = biological target: T7, Alpha-1B adrenergic receptor (Mesocricetus auratus, UniProt P18841); test: In vitro binding affinity towards alpha-1B adrenergic receptor of hamster clone in radioligand binding assay; type: single protein
T7 sequence (P18841 whole entry): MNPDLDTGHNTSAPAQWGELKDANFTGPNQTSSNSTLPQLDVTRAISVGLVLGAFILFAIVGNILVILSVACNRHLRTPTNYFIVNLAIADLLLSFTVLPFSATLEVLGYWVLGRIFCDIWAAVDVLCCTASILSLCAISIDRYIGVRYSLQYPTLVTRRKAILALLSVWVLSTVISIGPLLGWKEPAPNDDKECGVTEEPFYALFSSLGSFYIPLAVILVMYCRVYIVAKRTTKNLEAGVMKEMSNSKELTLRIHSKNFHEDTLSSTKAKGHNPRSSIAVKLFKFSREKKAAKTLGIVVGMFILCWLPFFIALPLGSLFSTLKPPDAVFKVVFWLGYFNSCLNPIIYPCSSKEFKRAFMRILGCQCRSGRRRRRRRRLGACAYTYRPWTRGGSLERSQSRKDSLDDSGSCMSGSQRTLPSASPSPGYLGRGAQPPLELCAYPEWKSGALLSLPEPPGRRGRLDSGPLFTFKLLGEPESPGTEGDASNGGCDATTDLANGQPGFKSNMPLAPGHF
Summary of the method: as §3

[10] = biological target: T4, Alpha-1A adrenergic receptor (Oryctolagus cuniculus); test: Functional agonism of the compounds to constrict tissue containing the alpha-1A adrenergic receptor in rabbit urethra; type: tissue-based
Summary of the method: as §2

[11] = biological target: Alpha adrenergic receptor 1A and 1D (Rattus norvegicus) (UniProt P23944+P43140); test: Selectivity is ratio of pKi (binding affinity) of Alpha-1D to that of alpha1A; type: protein assay
[12] = biological target: T5, Alpha-1B adrenergic receptor (Rattus norvegicus); test: Functional agonism of the compounds to constrict tissue containing the alpha-1B adrenergic receptor in rat spleen; type: tissue-based
Summary of the method: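 Agonist dose–response curves were run on isolated tissue: rabbit urethra for α1A, rat spleen for α1B, and rat aorta for α1D.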

Canis familiaris [13] = species: Canis familiaris; test: Ratio of MAP ED delta20 to that of IUP ED delta5
Canis familiaris [14] = test: Uroselectivity was determined by measuring effective dose required for 5 mmHg increase of intraurethral pressure (IUP) in vivo in dog; type: functional, Canis lupus familiaris
Summary of the method: as §1

[15] = biological target: T8, Alpha-1A adrenergic receptor (Rattus norvegicus, UniProt P43140); test: In vitro binding affinity towards alpha-1A adrenergic receptor of rat submaxillary gland in radioligand binding assay
T8 sequence (P43140 whole entry): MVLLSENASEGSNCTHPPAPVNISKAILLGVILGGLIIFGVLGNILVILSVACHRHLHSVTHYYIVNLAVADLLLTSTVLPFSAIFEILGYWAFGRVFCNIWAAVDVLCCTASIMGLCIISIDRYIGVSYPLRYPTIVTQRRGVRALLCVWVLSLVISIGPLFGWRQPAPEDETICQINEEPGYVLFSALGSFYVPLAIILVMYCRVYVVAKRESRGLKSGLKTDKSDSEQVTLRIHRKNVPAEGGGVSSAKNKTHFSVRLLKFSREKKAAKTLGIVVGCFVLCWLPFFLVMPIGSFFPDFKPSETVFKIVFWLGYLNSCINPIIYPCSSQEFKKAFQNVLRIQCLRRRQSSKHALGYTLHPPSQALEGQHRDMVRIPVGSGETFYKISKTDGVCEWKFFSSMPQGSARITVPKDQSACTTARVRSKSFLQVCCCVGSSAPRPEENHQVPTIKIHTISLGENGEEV
Summary of the method: as §3

| Structure (SMILES) | Efficacy [1] [%] | ED delta20 (Canis familiaris [2]) [nM/kg] | Ki [3] [nM] | Ki [4] [nM] | Efficacy [5] [%] | Efficacy [6] [%] | Selectivity [7] | Ki [8] [nM] | Ki [9] [nM] | pD2 [10] | Selectivity [11] | pD2 [12] | Ratio (Canis familiaris [13]) | ED delta5 (Canis familiaris [14]) [nM/kg] | Ki [15] [nM] |
| --- | --- | --- | --- | --- | --- | --- | --- | --- | --- | --- | --- | --- | --- | --- | --- |
| CS(=O)(=O)Nc1cccc2c1CCCC2c1c[nH]cn1 (stereo not given) | 62 | 102.3 | 105 | 676 | 83 | – | – | – | – | – | – | – | – | – | – |
| CC(=O)Nc1cccc2c1CCCC2c1c[nH]cn1 (stereo not given) | 100 | 220 | – | 3020 | 70 | 35 | – | – | – | – | – | – | – | – | – |
| COc1ccc(NS(C)(=O)=O)c2c1C(c1c[nH]cn1)CCC2 (stereo not given) | – | 1850 | – | – | 57 | 26 | > 6 | > 10000 | > 10000 | 4.81 | > 6 | 4.74 | 2.6 | – | – |
| CS(=O)(=O)Nc1cccc2c1OCCC2c1c[nH]cn1 (stereo not given) | – | 163.9 | – | – | 88 | 17 | – | – | – | – | – | – | – | – | – |
| CS(=O)(=O)Nc1c(O)ccc2c1CCCC2c1c[nH]cn1 (stereo not given) | – | 0.16 | 44.7 | 47.9 | 104 | 94 | – | – | – | – | – | – | 1 | 0.18 | – |
| CS(=O)(=O)Nc1cccc2c1CCCC2C1=NCCN1 (stereo not given) | – | 9.2 | – | – | 87 | – | 20 | 4270 | 7410 | 6.19 | 9 | – | 1.1 | 11.9 | 457 |
| CCS(=O)(=O)Nc1cccc2c1CCC2c1c[nH]cn1 (stereo not given) | 26 | 5.6 | – | 186 | 87 | – | – | – | – | – | – | – | – | 4.4 | – |
| CCS(=O)(=O)Nc1cc(Cl)cc2c1CCCC2c1c[nH]cn1 (stereo not given) | – | 47.7 | – | – | – | – | > 217 | – | > 10000 | – | 8 | – | 2.5 | 19.1 | 45.7 |
| CCS(=O)(=O)Nc1cccc(Cc2c[nH]cn2)c1 | 34 | 80 | 170 | 977 | 80 | – | – | 275 | 891 | – | – | – | – | 12 | – |
